These results are taken from ChEMBL document CHEMBL1121715, “New antiarrhythmic agents. 4. 1'-(Aminoalkyl)-1,2,3,4-tetrahydronaphthalene-1-spiro-3'-pyrrolidine-2',5'-dione derivatives” (J Med Chem, 1981).

For data set [1], the species on record is Mus musculus. Briefly: Percentage toxicity measured as convulsions. The data set is classed as organism-based. The following applies: in vivo. In a few lines:
(§1)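 Mice (groups of 10) were dosed sc with drug in 0.9% saline and watched for 20 min for overt toxicity (ataxia, convulsions, loss of righting reflex, death) before chloroform exposure.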

Data set [2] is filed under the species Mus musculus. Nature of the data set: Percentage toxicity measured as loss of righting reflex. In kind it is organism-based. The following applies: in vivo. The essentials:
as §1

The species entered for data set [3] is Mus musculus. Nature of the data set: Percentage toxicity measured as ataxia. The data set is classed as organism-based. Conditions: in vivo. In a few lines:
as §1

Data set [4] relates to Mus musculus. Briefly: Protection against chloroform induced arrhythmias was measured in mice after sc administration at given dose. The data set is classed as functional. The essentials:
(§2)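 Groups of 10 unanesthetized mice got sc injection of drug in 0.9% saline. After 20 min observation they were placed one by one in chloroform-vapor-saturated air. When breathing stopped, the thorax was opened and the heart inspected by eye; coordinated ventricular contractions counted as protected.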

A short description of data set [5]: Percentage toxicity measured as death of mice. In kind it is organism-based. Set-up: concentration or dose not given beside the values. The following applies: mouse, in vivo; read-out: Death.
Data set [6] relates to Mus musculus. Nature of the data set: Protection against chloroform induced arrhythmias in mice after subcutaneous administration at 100 mg/kg dose. The data set is classed as functional. In a few lines: as §2
Data set [7] relates to Mus musculus. Briefly: Ataxia was measured in mice after sc administration at given dose. The data set is classed as functional. In a few lines:
(§3)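 Mice in groups of 10 received drug sc in 0.9% saline and were watched 20 min for overt toxicity before chloroform exposure. At least three doses were given.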

Data set [8] relates to Mus musculus. Briefly: Protection against chloroform induced arrhythmias was measured in mice after sc administration at given dose. In kind it is functional. In a few lines:
as §2

The species named for data set [9] is Canis familiaris. Briefly: The dose at which toxicity was measured. Conditions: dog, in vivo. In kind it is organism-based, Canis lupus familiaris. The essentials:
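Adult female dogs (6.7–14.5 kg) had two-stage ligation of the left anterior descending coronary artery the day before testing. After control ventricular rate, % ectopic beats and mean arterial pressure were recorded, the drug (HCl salt, isotonic solution) was infused iv without anesthesia at 0.1, 0.5 or 1.0 (mg/kg)/min, mostly 0.5. Infusion continued until the arrhythmia was abolished or cardiovascular/CNS toxicity appeared. Cumulative dose is given in mmol/kg; toxicity included convulsion and P-R prolongation ≥25%.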

Data set [10] has as its system Mus musculus. Nature of the data set: Ataxia was measured in mice after sc administration at given dose. In kind it is functional. In a few lines:
as §3

In data set [11] the test system is Canis familiaris. Briefly: Ventricular rate was measured in anesthetized dog at 0.32+/-0.11 dose. The following applies: in the assay text read “unanesthetized” for “anesthetized”. The data set is classed as functional, Canis lupus familiaris, Heart. In a few lines:
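Adult female dogs (6.7–14.5 kg) had ventricular arrhythmias from two-stage ligation of the left anterior descending coronary artery the day before. Ventricular rate (bpm) was read at maximal antiarrhythmic effect against cumulative dose.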

The test system of data set [12] is Canis familiaris. Briefly: MABP value was measured in anesthetized dog at 0.32+/-0.11 dose. In kind it is functional, Canis lupus familiaris.
Data set [13] concerns Canis familiaris. Nature of the data set: % ectopic beats was measured in unanesthetized dog at 0.32+/-0.11 dose; 2+/-2.
Where [14] appears, read: Mus musculus, sc, read-out: ED50.

For `CCN(CC)CCCN1C(=O)CC2(CCCc3ccc(C)cc32)C1=O` (stereo not drawn), the Convulsion in the data set listed under Mus musculus [1] is 0%. For the same compound, the “Loss of righting reflex” value in the data set filed under Mus musculus [2] is recorded as 0%. The Ataxia in the data set listed under Mus musculus [3] is on record as 0%. The same compound had a 50% effective dose (ED50) in the data set on Mus musculus [4] of 210 µmol/kg. For the same compound, in data set [5], the mortality came to 0%. The same compound showed a Protection with Mus musculus [6] of 70%.
For `CCN(CC)CCCN1C(=O)CC2(CCCc3ccc(Cl)cc32)C1=O` (stereo not drawn), the ED50 in the data set on Mus musculus [7] came to 110 µmol/kg; with Mus musculus [4] it was 160 µmol/kg. In the data set filed under Mus musculus [1], this compound displayed a Convulsion of 0%. In addition, the “Loss of righting reflex” value in the data set listed under Mus musculus [2] turned out to be 0%. The same compound had an Ataxia in the data set listed under Mus musculus [3] of 100%. Besides, the mortality in data set [5] turned out to be 0%. The Protection in the data set on Mus musculus [6] was determined as 90%.
For `CN(CCO)CCCN1C(=O)CC2(CCCc3ccccc32)C1=O` (stereo not drawn), the 50% effective dose (ED50) was found to be 760 µmol/kg in the data set with Mus musculus [7] and 560 µmol/kg with Mus musculus [4]. Also, in the data set listed under Mus musculus [1], the Convulsion was found to be 0%. The “Loss of righting reflex” value in the data set filed under Mus musculus [2] came to 0%. The Ataxia in the data set filed under Mus musculus [3] is listed as 0%. In addition, the mortality in data set [5] is 0%. This compound also had a Protection in the data set on Mus musculus [6] of 30%.
On to `CCN(CC)CCCCCN1C(=O)CC2(CCCc3ccccc32)C1=O` (racemic), for which the ED50 in the data set on Mus musculus [8] (setting [14]) is 240 µmol/kg. The compound further had a Convulsion in the data set filed under Mus musculus [1] of 0%. Moreover, the “Loss of righting reflex” value in the data set filed under Mus musculus [2] was 0%. In the data set filed under Mus musculus [3], this compound displayed an Ataxia of 0%. Further, the mortality in data set [5] worked out at 0%. This compound had a Protection in the data set on Mus musculus [6] (100 mg/kg) of 80%.
`CCN(CC)CCCCCN1C(=O)CC2(CCCc3ccccc32)C1=O` (single isomer, unassigned; (+)) displayed an ED50 in the data set on Mus musculus [8] of 210 µmol/kg. This compound also yielded a Protection in the data set on Mus musculus [6] (100 mg/kg) of 50%.
In the case of `CCN(CC)CCCCCN1C(=O)CC2(CCCc3ccccc32)C1=O` (single isomer, unassigned; (-)), it took a dose of 160 µmol/kg to reach the 50% effect level in the data set with Mus musculus [8] (ED50). This compound also came in with a Convulsion in the data set listed under Mus musculus [1] of 30%. For the same compound, the Ataxia in the data set listed under Mus musculus [3] is 100%. In addition, the Protection in the data set on Mus musculus [6] (100 mg/kg) is recorded as 90%.
Turning to `Cc1cccc(C)c1NC(=O)C(C)N` (stereo not drawn) [TOCAINIDE], the ED50 stood at 1300 µmol/kg in the data set with Mus musculus [8] (setting [14]) and 760 µmol/kg with Mus musculus [10]. The compound further displayed a Convulsion in the data set filed under Mus musculus [1] of 0%. Moreover, in the data set listed under Mus musculus [2], the “Loss of righting reflex” value amounted to 0%. In addition, the Ataxia in the data set listed under Mus musculus [3] stood at 10%. Further, in data set [5], the mortality stood at 0%. Besides, the Protection in the data set with Mus musculus [6] was found to be 20%. This compound displayed a Cumulative dose in the data set filed under Canis familiaris [9] of 0.3. Moreover, in the data set with Canis familiaris [11], the Ventricular rate stood at 148 beats min-1. In the data set on Canis familiaris [12], this compound displayed an MABP of 108 mmHg. Further, the Ectopic beats with Canis familiaris [13] is listed as 2%.

In general, ED50 refers to the dose that gives a 50% effect, or the effect in half of the subjects.
